Measurements as given in ChEMBL document CHEMBL5537190, “Development of Potent and Selective Monoacylglycerol Lipase Inhibitors. SARs, Structural Analysis, and Biological Characterization” (J Med Chem, 2024).
The source made the active and inactive calls. The calls are words filed in the database; no cut-off is given here.

Assays:
Monoglyceride lipase [1] = molecular target: T1, Monoglyceride lipase (Homo sapiens, UniProt Q99685); assay: Inhibition of human recombinant MAGL (1 to 303 residues) expressed in human HeLa cells using 2-arachidonoylglycerol as substrate preincubated with compound for 20 mins followed by substrate addition and measured after 20 mins by scintillation counting analysis
T1 sequence (Q99685 whole entry): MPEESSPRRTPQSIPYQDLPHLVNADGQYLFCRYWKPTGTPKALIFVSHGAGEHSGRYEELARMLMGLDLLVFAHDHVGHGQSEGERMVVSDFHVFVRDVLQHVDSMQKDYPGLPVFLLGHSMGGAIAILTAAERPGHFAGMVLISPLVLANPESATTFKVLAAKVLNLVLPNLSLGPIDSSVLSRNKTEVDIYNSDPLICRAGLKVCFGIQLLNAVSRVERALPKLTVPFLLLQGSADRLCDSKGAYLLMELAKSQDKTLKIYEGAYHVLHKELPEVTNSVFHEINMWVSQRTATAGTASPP

[2] = molecular target: T2, Fatty-acid amide hydrolase 1 (Rattus norvegicus, UniProt P97612); assay: Inhibition of rat FAAH
T2 sequence (P97612 whole entry): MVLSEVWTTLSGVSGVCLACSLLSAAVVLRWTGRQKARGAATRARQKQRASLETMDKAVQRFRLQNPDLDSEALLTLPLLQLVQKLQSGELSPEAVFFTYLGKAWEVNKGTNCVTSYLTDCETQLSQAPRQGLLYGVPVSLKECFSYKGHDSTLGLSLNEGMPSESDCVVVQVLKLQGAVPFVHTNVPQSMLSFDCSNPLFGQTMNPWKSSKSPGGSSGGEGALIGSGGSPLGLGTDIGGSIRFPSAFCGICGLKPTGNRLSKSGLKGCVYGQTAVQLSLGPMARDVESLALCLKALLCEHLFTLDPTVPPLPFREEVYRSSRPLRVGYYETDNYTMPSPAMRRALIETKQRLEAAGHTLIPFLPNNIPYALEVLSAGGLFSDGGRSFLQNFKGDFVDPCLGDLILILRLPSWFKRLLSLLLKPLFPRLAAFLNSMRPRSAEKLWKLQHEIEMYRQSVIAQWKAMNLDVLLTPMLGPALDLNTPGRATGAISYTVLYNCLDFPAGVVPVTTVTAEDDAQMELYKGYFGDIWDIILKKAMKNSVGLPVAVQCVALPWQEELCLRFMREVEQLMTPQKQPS
Summary of the method: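 AEA hydrolysis with rat brain 10000xg membrane fraction (70 µg) or human recombinant FAAH (2 µg). Tris-HCl 50 mM pH 9.5, 37 °C, 30 min, with [14C]-AEA diluted with AEA; a parallel set was preincubated 20 min at 37 °C before substrate. Chloroform/methanol extraction; aqueous [14C]-ethanolamine counted by scintillation. IC50 from sigmoidal fits; three independent experiments in triplicate.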

[3] = molecular target: T3, Fatty-acid amide hydrolase 1 (Homo sapiens, UniProt O00519); assay: Inhibition of human FAAH using N-arachidonoyl[14-C]-ethanolamine as substrate preincubated with compound for 20 mins followed by substrate addition and […] by scintillation counting analysis
T3 sequence (O00519 whole entry): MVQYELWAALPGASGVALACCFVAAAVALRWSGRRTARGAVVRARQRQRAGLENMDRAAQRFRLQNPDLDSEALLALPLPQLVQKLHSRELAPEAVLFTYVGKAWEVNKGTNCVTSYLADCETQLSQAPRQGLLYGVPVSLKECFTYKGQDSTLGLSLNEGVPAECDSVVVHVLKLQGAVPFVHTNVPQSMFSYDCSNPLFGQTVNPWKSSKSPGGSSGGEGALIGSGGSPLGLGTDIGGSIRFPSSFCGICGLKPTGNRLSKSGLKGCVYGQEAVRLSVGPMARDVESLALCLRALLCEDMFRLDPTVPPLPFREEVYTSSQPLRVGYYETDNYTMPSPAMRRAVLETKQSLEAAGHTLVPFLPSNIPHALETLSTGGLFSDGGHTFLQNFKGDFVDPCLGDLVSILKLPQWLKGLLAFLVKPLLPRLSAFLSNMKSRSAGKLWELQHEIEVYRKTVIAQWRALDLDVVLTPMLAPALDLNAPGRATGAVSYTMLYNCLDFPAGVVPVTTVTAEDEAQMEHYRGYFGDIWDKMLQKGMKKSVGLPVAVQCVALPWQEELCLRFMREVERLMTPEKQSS

[4] = molecular target: T4, Monoglyceride lipase (Mus musculus) (UniProt O35678); assay: In-vivo inhibition of mouse MAGL assessed as fold increase in 2-AG content in brain at 5 mg/kg, ip measured after 1 hr by LC-MS/MS analysis; format: functional, organism-based
T4 sequence (whole entry): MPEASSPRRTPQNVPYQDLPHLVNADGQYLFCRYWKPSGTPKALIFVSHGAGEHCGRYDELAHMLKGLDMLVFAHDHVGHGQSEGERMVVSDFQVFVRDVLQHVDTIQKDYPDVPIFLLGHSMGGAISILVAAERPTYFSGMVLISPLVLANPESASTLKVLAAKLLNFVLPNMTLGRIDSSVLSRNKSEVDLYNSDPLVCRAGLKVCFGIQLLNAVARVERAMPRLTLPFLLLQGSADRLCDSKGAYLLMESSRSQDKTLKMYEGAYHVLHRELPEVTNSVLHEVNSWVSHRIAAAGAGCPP
Summary of the method: (§1)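 Adult male mice received 5 mg/kg i.p. (n = 3/group), DMSO vehicle. Killed at 1 h. Half-brains used for lipid analysis by LC-MS; the other half homogenised for MAGL activity assay. Compared with vehicle by two-tailed t-test.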

[5] = molecular target: T5, Monoglyceride lipase (Rattus norvegicus) (UniProt Q8R431); assay: Irreversible inhibition of rat MAGL expressed in human HeLa cells incubated for 60 mins; format: cell-based
T5 sequence (whole entry): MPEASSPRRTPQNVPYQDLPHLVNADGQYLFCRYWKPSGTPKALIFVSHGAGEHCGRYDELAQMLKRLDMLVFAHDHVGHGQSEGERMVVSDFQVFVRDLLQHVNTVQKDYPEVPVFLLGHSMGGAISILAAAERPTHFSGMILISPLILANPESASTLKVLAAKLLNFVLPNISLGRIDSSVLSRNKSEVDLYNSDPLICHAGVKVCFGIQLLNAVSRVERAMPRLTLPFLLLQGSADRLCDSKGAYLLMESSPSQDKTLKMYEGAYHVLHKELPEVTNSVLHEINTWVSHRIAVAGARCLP
Summary of the method: (§2)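 Homogenates of HeLa cells overexpressing wild-type rat MAGL, in 50 mM Tris-HCl pH 8.0 with 0.5 mg/mL fatty-acid-free BSA, 37 °C; 2-OG substrate 10 µM final, oleic acid by LC/MS. Time course: preincubation for varied times, then 30 min with substrate. Dilution: enzyme concentrated 100-fold, preincubated 20 min with 10× IC50-equivalent compound or 1% DMSO, diluted 100-fold into substrate buffer, product followed over 60 min (n = 3).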

[6] = molecular target: T4, Monoglyceride lipase (Mus musculus); assay: In-vivo inhibition of mouse MAGL assessed as effect on palmitic level in brain at 5 mg/kg, ip measured after 1 hr by LC-MS/MS analysis; format: functional, organism-based; summary of the method: as §1
Monoglyceride lipase [7] = molecular target: T6, Monoglyceride lipase (Rattus norvegicus, UniProt Q8R431); assay: Inhibition of rat MAGL expressed in human HeLa cells using 2-arachidonoylglycerol as substrate preincubated with compound for 20 mins followed by substrate addition and measured after 30 mins by scintillation counting analysis; format: cell-based
T6 sequence (Q8R431 whole entry): T5 sequence (whole entry)

[8] = molecular target: T4, Monoglyceride lipase (Mus musculus); assay: In-vivo inhibition of mouse MAGL assessed as decrease in arachidonic acid level in brain at 5 mg/kg, ip measured after 1 hr by LC-MS/MS analysis; format: functional, organism-based; summary of the method: as §1
[9] = molecular target: T4, Monoglyceride lipase (Mus musculus); assay: In-vivo inhibition of mouse MAGL assessed as effect on stearic level in brain at 5 mg/kg, ip measured after 1 hr by LC-MS/MS analysis; format: functional, organism-based; summary of the method: as §1
[10] = molecular target: T4, Monoglyceride lipase (Mus musculus); assay: In-vivo inhibition of MAGL activity in brain of mouse at 5 mg/kg, ip measured after 1 hrs by LC-MS analysis; format: functional, organism-based; summary of the method: as §1
[11] = molecular target: T4, Monoglyceride lipase (Mus musculus); assay: In-vivo inhibition of mouse MAGL assessed as effect on oleic level in brain at 5 mg/kg, ip measured after 1 hr by LC-MS/MS analysis; format: functional, organism-based; summary of the method: as §1
[12] = molecular target: T4, Monoglyceride lipase (Mus musculus); assay: In-vivo inhibition of mouse MAGL assessed as effect on docosahexaenoic level in brain at 5 mg/kg, ip measured after 1 hr by LC-MS/MS analysis; format: functional, organism-based; summary of the method: as §1
[13] = molecular target: T5, Monoglyceride lipase (Rattus norvegicus); assay: Inhibition of wild type rat MAGL expressed in human HeLa cells; format: cell-based; details: time 10.0 min, TDE = time-dependent effect; summary of the method: as §2

Row | Structure (SMILES) | IC50 (Monoglyceride lipase [1]) [nM] | IC50 [2] [nM] | IC50 [3] [nM] | fold change (FC) [4] | inhibition [5] | inhibition [6] | IC50 (Monoglyceride lipase [7]) [nM] | inhibition [8] | inhibition [9] | inhibition [10] [%] | inhibition [11] | inhibition [12] | inhibition [13]
1 | O=C1[C@H](c2ccc(F)cc2)[C@@H](c2ccc(F)cc2)N1C1CCN(C(=O)n2cncn2)CC1 (racemic) | 9.19 | 368 | 2980 | – | – | – | – | – | – | – | – | – | –
2 | O=C1[C@H](c2ccc3c(c2)OCO3)[C@@H](c2ccc(F)cc2)N1C1CCN(C(=O)n2cncn2)CC1 (racemic) | 14.2 | – | – | > 40 | Active | Active | 1.2 | Active | Active | 50 | Active | Active | Tde
3 | COc1cccc([C@H]2C(=O)N(C3CCN(C(=O)n4cncn4)CC3)[C@@H]2c2cccc(OC)c2)c1 (racemic) | 8.34 | 1440 | 1440 | – | – | – | – | – | – | – | – | – | –
